The results in this text go back to ChEMBL document CHEMBL3621129, “Investigation on the ZBG-functionality of phenyl-4-yl-acrylohydroxamic acid derivatives as histone deacetylase inhibitors” (Bioorg Med Chem Lett, 2015).

Test [1] concerns HCT-116. Kind of test: cells. The format is functional, cell-based. The settings on record: Homo sapiens, HCT-116, 72 h.
The nature of test [2]: cells. The format is functional, cell-based. As to conditions: Homo sapiens, NB-4, 72 h.
For test [3], the target named is Histone deacetylase 2 (Homo sapiens, UniProt Q92769). Kind of test: Inhibition of human HDAC2 after 40 mins by fluorescence analysis.
Chain of Histone deacetylase 2 (Q92769 whole entry): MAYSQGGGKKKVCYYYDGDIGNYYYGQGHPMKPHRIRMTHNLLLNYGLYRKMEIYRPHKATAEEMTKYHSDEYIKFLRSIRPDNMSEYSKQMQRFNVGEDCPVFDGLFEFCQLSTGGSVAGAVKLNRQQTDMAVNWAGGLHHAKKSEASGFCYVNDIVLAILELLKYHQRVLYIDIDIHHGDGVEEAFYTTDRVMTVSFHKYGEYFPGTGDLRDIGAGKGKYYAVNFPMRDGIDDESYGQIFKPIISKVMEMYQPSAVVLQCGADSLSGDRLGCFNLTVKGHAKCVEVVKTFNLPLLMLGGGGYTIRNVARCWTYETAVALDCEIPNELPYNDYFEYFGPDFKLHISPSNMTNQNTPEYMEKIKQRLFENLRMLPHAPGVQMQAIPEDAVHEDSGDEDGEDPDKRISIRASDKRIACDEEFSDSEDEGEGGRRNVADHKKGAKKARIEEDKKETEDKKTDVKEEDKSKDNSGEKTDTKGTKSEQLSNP
The nature of test [4]: cells. Format: functional, cell-based. The settings on record: Homo sapiens, NCI-H460, 72 h.
In test [5] the test system is IGROV-1. Kind of test: Growth inhibition of human IGROV1 cells after 72 hrs. The format is functional, cell-based. The settings on record: IGROV-1, 72 h. In outline: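 Cells exposed to compound for 72 h. Growth inhibition read by cell counting. IC50 (concentration giving 50% inhibition of cell growth) taken from dose–response curves. Values are means ± SD of three independent experiments.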

The subject of test [6] is IGROV-1/Pt1 (Homo sapiens). Nature of the test: Growth inhibition of human IGROV1/Pt1 cells after 72 hrs. As to conditions: IGROV-1/Pt1, 72 h.
The target in test [7] is T1, Protein deacetylase HDAC6 (Homo sapiens, UniProt Q9UBN7).
T1 sequence (Q9UBN7 whole entry): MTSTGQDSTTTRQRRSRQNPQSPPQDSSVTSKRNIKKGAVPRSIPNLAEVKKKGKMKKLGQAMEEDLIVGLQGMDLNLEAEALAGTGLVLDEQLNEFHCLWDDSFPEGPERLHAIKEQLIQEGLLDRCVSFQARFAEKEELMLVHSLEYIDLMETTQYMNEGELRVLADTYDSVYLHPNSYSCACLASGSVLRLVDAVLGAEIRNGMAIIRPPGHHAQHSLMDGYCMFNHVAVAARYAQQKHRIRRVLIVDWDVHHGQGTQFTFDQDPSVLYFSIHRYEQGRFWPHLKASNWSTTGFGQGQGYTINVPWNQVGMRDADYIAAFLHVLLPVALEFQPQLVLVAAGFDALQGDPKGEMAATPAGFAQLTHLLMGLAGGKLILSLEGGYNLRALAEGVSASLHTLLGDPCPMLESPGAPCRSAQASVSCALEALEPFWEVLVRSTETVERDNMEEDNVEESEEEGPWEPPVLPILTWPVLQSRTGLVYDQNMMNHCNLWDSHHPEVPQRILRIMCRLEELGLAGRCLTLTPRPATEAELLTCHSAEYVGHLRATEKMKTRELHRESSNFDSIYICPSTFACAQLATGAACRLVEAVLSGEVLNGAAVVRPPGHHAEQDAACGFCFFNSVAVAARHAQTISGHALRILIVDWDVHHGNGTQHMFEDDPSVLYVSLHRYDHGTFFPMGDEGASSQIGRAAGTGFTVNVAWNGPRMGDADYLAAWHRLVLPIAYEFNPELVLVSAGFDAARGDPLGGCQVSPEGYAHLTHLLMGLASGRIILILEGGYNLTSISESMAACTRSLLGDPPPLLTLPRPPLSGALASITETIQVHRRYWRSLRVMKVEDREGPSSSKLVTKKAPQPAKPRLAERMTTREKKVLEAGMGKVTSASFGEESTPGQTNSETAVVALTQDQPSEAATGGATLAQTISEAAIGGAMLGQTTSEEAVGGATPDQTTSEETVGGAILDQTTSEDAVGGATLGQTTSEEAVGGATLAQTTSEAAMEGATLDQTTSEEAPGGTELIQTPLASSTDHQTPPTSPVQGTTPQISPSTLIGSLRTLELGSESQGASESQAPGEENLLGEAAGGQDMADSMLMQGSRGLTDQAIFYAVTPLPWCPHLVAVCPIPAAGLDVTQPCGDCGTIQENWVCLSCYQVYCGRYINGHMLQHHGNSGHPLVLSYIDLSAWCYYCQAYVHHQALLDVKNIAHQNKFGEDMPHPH
Nature of the test: Inhibition of HDAC6 (unknown origin).

In test [8] the target is Histone deacetylase 1 (Homo sapiens, UniProt Q13547). Nature of the test: Inhibition of HDAC1 (unknown origin).
Chain of Histone deacetylase 1 (Q13547 whole entry): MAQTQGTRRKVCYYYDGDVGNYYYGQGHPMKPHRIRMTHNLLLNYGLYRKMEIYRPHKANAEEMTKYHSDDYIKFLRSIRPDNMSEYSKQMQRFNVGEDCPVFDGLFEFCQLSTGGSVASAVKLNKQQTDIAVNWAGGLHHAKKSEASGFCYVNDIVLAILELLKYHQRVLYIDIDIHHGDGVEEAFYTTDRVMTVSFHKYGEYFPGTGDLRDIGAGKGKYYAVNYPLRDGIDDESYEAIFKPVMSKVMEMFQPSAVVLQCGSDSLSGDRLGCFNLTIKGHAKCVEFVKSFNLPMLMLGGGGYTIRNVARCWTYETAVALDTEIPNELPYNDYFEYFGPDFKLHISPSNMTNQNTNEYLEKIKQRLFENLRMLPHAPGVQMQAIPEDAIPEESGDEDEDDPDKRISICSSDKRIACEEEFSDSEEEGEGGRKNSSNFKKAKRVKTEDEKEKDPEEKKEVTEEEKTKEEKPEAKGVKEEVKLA

As for `O=C(O)/C=C/c1ccc(-c2ccccc2)cc1`, the 50% inhibitory concentration (IC50) in test [1] is more than 20 µM; in test [2], more than 10 µM; in test [3], more than 5 µM; in test [4], more than 20 µM.

On to `NNC(=O)/C=C/c1ccc(-c2ccccc2)cc1`, for which the IC50 is 11.9 µM in test [1]; 7.1 µM in test [2]; more than 5 µM in test [3]; 7.6 µM in test [5]; 25.1 µM in test [6]; more than 20 µM in test [4].

For the molecule `NNC(=O)N/C=C/c1ccc(-c2ccccc2)cc1`, the 50% inhibitory concentration (IC50) was 16.4 µM in test [1]; 9.8 µM in test [2]; more than 5 µM in test [3]; 14.5 µM in test [5]; 26.7 µM in test [6]; more than 20 µM in test [4].

In the case of `O=C(NO)N/C=C/c1ccc(-c2ccccc2)cc1`, the IC50 in test [7] came to 1.05 µM; in test [1], 4 µM; in test [2], 1.96 µM; in test [3] it was 1.05 µM; in test [5] it was 3.5 µM; in test [6], 6.7 µM. Further, the 50% inhibitory concentration (IC50) was determined as 9.5 µM in test [4] and 1.31 µM in test [8].

In the case of `O=C(N/C=C/c1ccc(-c2ccccc2)cc1)NOCc1ccccc1`, the half-maximal inhibitory concentration (IC50) in test [1] is 40 µM; in test [2], more than 20 µM; in test [3], more than 5 µM; in test [5], 40 µM; in test [6] it was more than 50 µM; in test [4], more than 20 µM.

For the molecule `CC(=O)SCC(=O)/C=C/c1ccc(-c2ccccc2)cc1`, the IC50 in test [1] was 14 µM; in test [2], more than 20 µM; in test [3], more than 5 µM; in test [5], 26.4 µM; in test [6] it was 18.7 µM; in test [4], more than 20 µM.

As for `N#CSC/C=C/c1ccc(-c2ccccc2)cc1`, the half-inhibitory concentration (IC50) in test [1] is 12.6 µM; in test [2], more than 20 µM; in test [3], more than 5 µM; in test [5], 3.8 µM; in test [6], 58.1 µM; in test [4], 9.4 µM.

As for `O=C1/C(=C/c2ccc(-c3ccccc3)cc2)CCN1O`, the IC50 in test [1] is more than 20 µM; in test [2], more than 20 µM; in test [3] it was more than 5 µM; in test [5] it was more than 60 µM; in test [6], more than 60 µM; in test [4] it was more than 20 µM.

For the molecule `O=C(/C=C/c1ccc(-c2ccccc2)cc1)NO`, the concentration for half-maximal inhibition (IC50) in test [2] worked out at 0.9 µM; in test [6], 4 µM; in test [4], 5.4 µM.

Consider `O=C(CCCCCCC(=O)Nc1ccccc1)NO` [VORINOSTAT], for which the concentration for half-maximal inhibition (IC50) in test [6] turned out to be 2.2 µM.

In general, IC50 refers to the concentration that gives 50% inhibition.
